For 33 compounds, Activity, ID50 and ED50 results are on record in ChEMBL document CHEMBL1122377, “Nitrogen bridgehead compounds. 38. New antiallergic 4H-pyrido[1,2-a]pyrimidin-4-ones. 3” (1983).

Structures are written as SMILES.

The subject of the first assay is Rattus norvegicus. In words: Antiallergic activity after os administration using rat reaginic passive cutaneous anaphylaxis (PCA) test; insignificant activity; per os 10e3 umol/kg exhibited 31% protection. The assay is classed as functional.
Conditions: not given
`CCOC(=O)c1cnc2n(c1=O)C(C)CCC2C(=O)Nc1ccccc1` (stereo unspecified): the Activity came to 31%.

The next assay concerns Rattus norvegicus. Nature of the assay: Antiallergic activity after intravenous administration using rat reaginic passive cutaneous anaphylaxis (PCA) test. In kind it is functional.
Conditions: not given
An outline of the steps:
(§1)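 Inhibition in the rat reaginic PCA test after dosing; significance of each value judged by Student's t test.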
Turning to `CC1CCC(=NNc2ccccc2)c2ncc(C(=O)O)c(=O)n21` (stereo in doubt), the ID50 is 0.3 µM/kg.

The same assay, now with this note: Rattus norvegicus, iv; read-out: ID50 (the source's name).
For `CC1CC=C(Nc2ccccc2)c2ncc(C(=O)O)c(=O)n21` (stereo unspecified), the ED50 came out at 2.1 µmol/kg.
In the case of `CC1CCCc2ncc(C(=O)O)c(=O)n21` (stereo unspecified), the ED50 worked out at 240 µmol/kg.
Still for that read-out and setting: under `CC1CC/C(=N\N)c2ncc(C(=O)O)c(=O)n21` (stereo unspecified) stands 42 µmol/kg.
The same measure, in the same setting: under `CC1CCC(/C(S)=N/c2ccccc2)c2ncc(C(=O)O)c(=O)n21` (stereo unspecified) stands 9.1 µmol/kg; under `CCO/N=C1\CCC(C)n2c1ncc(C(=O)O)c2=O` (stereo unspecified), 24.3 µmol/kg.
Still for that read-out and setting: under `CCOC(=O)c1cnc2n(c1=O)C(C)CC/C2=N\O` (stereo unspecified) stands 100 µmol/kg.
As for `CC1CC=C(Nc2cccc(C(=O)O)c2)c2ncc(C(=O)O)c(=O)n21` (stereo unspecified), the ED50 stood at 0.62 µmol/kg.
On the same count and under the same terms, the figure for `O=C(O)c1cc(=O)c2c(OCC(O)COc3cccc4oc(C(=O)O)cc(=O)c34)cccc2o1` [CROMOLYN SODIUM] is 1 µmol/kg; for `CC1CC=C(Nc2ccc(C(=O)O)cc2)c2ncc(C(=O)O)c(=O)n21` (stereo unspecified) it is 3.5 µmol/kg; for `CC1CC=C(Nc2ccccc2C(=O)O)c2ncc(C(=O)O)c(=O)n21` (stereo unspecified) it is 0.66 µmol/kg.
On the same count and under the same terms, under `C[C@@H]1CC=C(Nc2ccccc2)c2ncc(C(=O)O)c(=O)n21` stands 100 µmol/kg.
Same read-out and setting: the figure for `CC1CCC(C(=O)Nc2ccccc2)c2ncc(C(=O)O)c(=O)n21` (stereo unspecified) is 0.56 µmol/kg; for `CC1CCC(=NNc2ccccc2)c2ncc(C(=O)O)c(=O)n21` (stereo in doubt; 2) it is 0.6 µmol/kg.
With `CCc1nc2n(c(=O)c1C(=O)O)C(C)CC/C2=N\O` (stereo unspecified), the ED50 was above 100 µmol/kg.
Still for that read-out and setting: under `Cc1nc2n(c(=O)c1C(=O)O)C(C)CC/C2=N\O` (stereo unspecified) stands above 100 µmol/kg; under `CCO/N=C1\CCC(C)n2c1ncc(C(=O)OCC)c2=O` (stereo unspecified), 41.2 µmol/kg.
In the case of `CC1CC=C(Nc2cccc(F)c2)c2ncc(C(=O)O)c(=O)n21` (stereo unspecified), the ED50 was determined as 1.4 µmol/kg.
Take `Cc1cccc(NC2=CCC(C)n3c2ncc(C(=O)O)c3=O)c1` (stereo unspecified): the ED50 stood at 0.74 µmol/kg.
On the same count and under the same terms, the figure for `CC1CC=C(N(C)c2ccccc2)c2ncc(C(=O)O)c(=O)n21` (stereo unspecified) is above 100 µmol/kg; for `CC(=O)c1cccc(NC2=CCC(C)n3c2ncc(C(=O)O)c3=O)c1` (stereo unspecified) it is 0.36 µmol/kg.
Regarding `C[C@H]1CC=C(Nc2ccccc2)c2ncc(C(=O)O)c(=O)n21`, the ED50 stood at 1.2 µmol/kg.
Still for that read-out and setting: the figure for `CC1CC=C(Nc2ccc(O)cc2)c2ncc(C(=O)O)c(=O)n21` (stereo unspecified) is 2.93 µmol/kg; for `Cc1ccccc1NC1=CCC(C)n2c1ncc(C(=O)O)c2=O` (stereo unspecified) it is 5.4 µmol/kg.
Same read-out and setting: the figure for `CC1CC=C(Nc2ccc(F)cc2)c2ncc(C(=O)O)c(=O)n21` (stereo unspecified) is 8.6 µmol/kg; for `CC1CC/C(=N\O)c2ncc(C(=O)O)c(=O)n21` (stereo unspecified) it is 19.4 µmol/kg.

The subject of the next assay is Rattus norvegicus. Nature of the assay: Antiallergic activity after os administration using rat reaginic passive cutaneous anaphylaxis (PCA) test. In kind it is functional.
Conditions: not given
An outline of the steps: as §1
`CC1CCC(/C=N/c2ccccc2)=C2NC=C(C(=O)O)C(=O)N21` (stereo unspecified) gave an Activity of 47%.

The same assay, now with this note: read-out: ID50 (the source's name).
Regarding `CC1CC=C(Nc2ccc3ccccc3c2)c2ncc(C(=O)O)c(=O)n21` (stereo unspecified), the ED50 came out at 30.8 µmol/kg.
On to `CC1CC=C(Nc2cccc(C(=O)O)c2)c2ncc(C(=O)O)c(=O)n21` (stereo unspecified), for which the ED50 was determined as 92.6 µmol/kg.
On the same count and under the same terms, the figure for `CC1CC=C(Nc2ccc(C(=O)O)cc2)c2ncc(C(=O)O)c(=O)n21` (stereo unspecified) is 277 µmol/kg.
Regarding `CC1CC=C(Nc2ccc(O)cc2)c2ncc(C(=O)O)c(=O)n21` (stereo unspecified), the ED50 was determined as 100 µmol/kg.

The test system of the next assay is Rattus norvegicus. Nature of the assay: Antiallergic activity after iv administration using rat reaginic passive cutaneous anaphylaxis (PCA) test;ins means insoluble.
Conditions: not given
Take `CC1CCC(Nc2ccccc2)c2ncc(C(=O)O)c(=O)n21` (stereo unspecified): the ID50 entry is listed as “Insoluble”.
The same measure, in the same setting: the entry for `CC1CCC(C(=O)N(C)C)c2ncc(C(=O)O)c(=O)n21` (stereo unspecified) is “Insoluble”.

Another assay concerns Rattus norvegicus. Nature of the assay: Antiallergic activity after iv administration using rat reaginic passive cutaneous anaphylaxis (PCA) test;Compound is toxic at 100 umol/kg.
Conditions: not given
As for `CC1CC=C(Nc2cccc(Br)c2)c2ncc(C(=O)O)c(=O)n21` (stereo unspecified), the ID50 came out at 10 µmol/kg.
`CC1CC=C(Nc2cccc(I)c2)c2ncc(C(=O)O)c(=O)n21` (stereo unspecified) came in with an ID50 of 10 µmol/kg.
